# OX1R antag-1 = human HCRTR1 antagonism | O43613 | CHO/OX1R cells, Fluo-8 calcium fluorescence, orexin A | inhibition, % at 5 µM | actives 0.43% (n = 330,000) | AID 434989;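 active means inhibition above its plate's threshold, mean inhibition of all tested compounds on the plate plus 3 SD, cut at about 37% in these data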;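 further: 0% = orexin A challenge wells and 100% = SB-334867-A antagonist wells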
# TAAR1 antag = human TAAR1 antagonism; actives 1.5% (n = 360,000); Q96RJ0; inhibition, % at 3 µM; CHO RD-HGA16 TAAR1, Fluo-8 calcium fluorescence, antagonist;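 active means inhibition above a per-plate cutoff, the mean inhibition of test compounds on that plate plus 3 SD, cut at about 49% in these data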;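 further: 0% = DMSO plus EC80 beta-PEA response and 100% = DMSO alone without agonist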
# Target sequence (Q96RJ0 whole entry, looked up): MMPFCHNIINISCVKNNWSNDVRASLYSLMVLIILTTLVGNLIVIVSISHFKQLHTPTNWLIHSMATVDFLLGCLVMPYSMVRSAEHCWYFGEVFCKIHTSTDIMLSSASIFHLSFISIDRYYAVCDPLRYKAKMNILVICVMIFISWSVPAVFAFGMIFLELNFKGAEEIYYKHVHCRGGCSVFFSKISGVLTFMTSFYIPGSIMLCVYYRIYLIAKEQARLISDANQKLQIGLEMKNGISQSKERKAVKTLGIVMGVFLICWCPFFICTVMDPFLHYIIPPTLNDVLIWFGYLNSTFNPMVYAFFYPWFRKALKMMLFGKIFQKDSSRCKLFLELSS
#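 test system = CHO RD-HGA16 cells bearing hTAAR1 | replication = singlicate | controls = DMSO-only wells and EC80 β-PEA-stimulated wells | reagent = EC80 β-phenethylamine stimulus | read-out basis = percent inhibition of PEA-evoked calcium signal, max/basal emission ratio | schedule = seeding 17-24 h prior, 75-min 37 °C, 30-min RT dye loading | signal = kinetic Fluo-8 calcium fluorescence measurement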
# GPR7 antag = human neuropeptides B/W receptor 1 antagonism. P48145. GPR7-expressing cells, fluorescence antagonist assay. inhibition, % at 4.4 µM. actives 1.1% (n = 290,000); in the data active means inhibition above about 16%, passing the limit was not always enough;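 further: cells stimulated with the agonist NPW; 0% = agonist with vehicle and 100% = vehicle without agonist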
# Target sequence (P48145 whole entry, looked up): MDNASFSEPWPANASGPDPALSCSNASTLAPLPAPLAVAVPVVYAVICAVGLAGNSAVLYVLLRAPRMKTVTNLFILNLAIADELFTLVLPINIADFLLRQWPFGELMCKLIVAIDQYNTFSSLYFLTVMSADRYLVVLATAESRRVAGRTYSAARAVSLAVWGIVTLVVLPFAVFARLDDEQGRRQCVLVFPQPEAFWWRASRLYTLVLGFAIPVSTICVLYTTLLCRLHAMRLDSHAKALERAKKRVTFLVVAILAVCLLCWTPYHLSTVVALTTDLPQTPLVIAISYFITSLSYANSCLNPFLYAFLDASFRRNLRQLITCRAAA
# CHO parental Ca = counter-screen for OX1R antagonists: effect in parental CHO cells; parental CHO-K1, ATP-induced calcium, Fluo-8 fluorescence; inhibition, % at 5.6 µM; actives 0.63% (n = 330,000);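 active means inhibition above that plate's mean sample inhibition plus 3 SD, cut at about 26% in these data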;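 further: 0% = ATP-challenged DMSO wells and 100% = DMSO wells without ATP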
#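 material = parental CHO cells | also added = ATP as calcium-mobilizing challenge | dosing = single point at 5.6 µM | detection = intracellular calcium via Fluo-8 no-wash fluorescent dye | read-out = % inhibition | benchmarks = low control ATP plus DMSO, high control DMSO only | repeats = one well per compound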
# TAAR1 ag = human TAAR1 agonism | Q96RJ0 | CHO RD-HGA16 TAAR1, Fluo-8 calcium fluorescence; vehicle wells 0%, saturating PEA agonist 100% | actives 0.99% (n = 360,000) | activation, % at 3 µM;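 active means activation above the mean activation of all test compounds in the run plus 3 SD, cut at about 38% in these data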
#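 test system = CHO RD-HGA16 cells carrying human TAAR1 plus Gα16 | schedule = 17-24 h seeding, 75 min 37 °C dye, 30 min RT | compound dosing = 3 µM single concentration | control set = DMSO and PEA EC100 | replicates = n 1 | signal = Fluo-8 fluorescence, 5 s baseline then 140 s kinetic read | measure = percent activation vs PEA EC100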
# OX1R antag-2 = blocks the human orexin 1 receptor; OX1R-expressing cells, FRET antagonist read-out; actives 1.8% (n = 330,000); O43613; inhibition, % at 6.6 µM; in the data active means inhibition mostly above about 38%, no sharp cut-off; inactive means mostly below about 40%;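 further: 0% = agonist challenge alone and 100% = reference antagonist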
# TAAR1 ag conf = confirmation of human TAAR1 agonists. actives 82% (n = 2,400). activation, % at 3 µM. AID 651783. CHO RD-HGA16 TAAR1, Fluo-8 calcium fluorescence; scaled: DMSO 0%, maximal phenethylamine 100%. shares compounds with TAAR1 ag;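 active means activation above a cutoff set at the run's mean compound activation plus 3 SD, cut at about 39% in these data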
# Ga16 ag counter = counter-screen for TAAR1 agonists: nonselective agonists in parental cells; shares compounds with TAAR1 ag; CHO-Ga16 parental, Fluo-8 calcium fluorescence; normalized to maximal ATP response, DMSO zero; activation, % at 3 µM; actives 50% (n = 2,400); AID 651787;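 active means activation above the run cutoff, the mean activation over all tested wells plus 3 SD, cut at about 12% in these data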;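 further: 0% = DMSO wells and 100% = maximal ATP response on the peak over basal ratio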
# TAAR1 desens = TAAR1 response desensitization, agonist counter-screen; shares compounds with TAAR1 ag; CHO RD-HGA16 hTAAR1, Fluo-8 calcium, beta-PEA response inhibition; inhibition, % at 3 µM; actives 46% (n = 2,400);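 active means inhibition above the run cutoff, the mean inhibition of all test compounds plus 3 SD, cut at about 49% in these data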;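 further: beta-PEA stimulus applied at its EC80; loss of beta-PEA calcium signal after compound pretreatment read as receptor desensitization; 0% = DMSO with beta-PEA at EC80 and 100% = DMSO alone without agonist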
# Ga16 antag count = counter-screen for TAAR1 agonists: nonselective Ga16 antagonists; AID 651952; actives 39% (n = 2,400); shares compounds with TAAR1 ag; CHO-Ga16 ATP-induced calcium, Fluo-8 fluorescence; inhibition, % at 3 µM;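 active means inhibition above the plate's mean compound inhibition plus 3 SD, computed per plate, cut at about 22% in these data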;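 further: 0% = EC80 ATP with DMSO and 100% = DMSO wells without ATP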
# An asterisk follows results filed as active; nt = no result given. Compounds with a hit are over-represented: about 4.6% of the library has one in this group of screens.
SMILES,OX1R antag-1,TAAR1 antag,GPR7 antag,CHO parental Ca,TAAR1 ag,OX1R antag-2,TAAR1 ag conf,Ga16 ag counter,TAAR1 desens,Ga16 antag count
COc1ccc(S(=O)(=O)Cc2ccc(C(=O)N3CCc4ccccc4C3)o2)cc1,-34,61*,6,-11,61*,9,92*,23*,76*,12
FC(F)(F)c1cc(-c2ccco2)nc(NCCc2ccccc2)n1,-41,11,-12,-27,55*,8,83*,1,34,9
Cc1cccc(C)c1Cn1c(C)c(C(=O)NCc2ccc([N+](=O)[O-])cc2)sc1=O,nt,49*,nt,nt,62*,nt,47*,29*,53*,41*
O=C(CSc1cccc(C(F)(F)F)c1)Nc1nnc(C2CC2)s1,9,-24,nt,5,3,3,nt,nt,nt,nt
CCc1nnc(NC(=O)CCC(=O)NCCc2ccccc2)s1,-7,-9,2,-4,49*,7,16,0,-2,7
O=c1ccc2[n+]([O-])c3ccc(O)cc3oc-2c1,nt,8,-6,nt,58*,nt,32,42*,26,42*
COc1cccc(NC(=O)Cn2nnc(-c3ccccc3N)n2)c1,-12,-1,-3,-6,6,8,nt,nt,nt,nt
COc1cccc(C(NC(C)=O)c2nc(-c3ccoc3)cs2)c1 (configuration not stated),nt,-13,nt,nt,4,nt,nt,nt,nt,nt
O=C(O)c1ccc(CN2C[C@@H](CO)O[C@@H](n3cnc4c(NCc5ccc(F)cc5)ncnc43)C2)cc1,nt,-11,nt,nt,4,nt,nt,nt,nt,nt
CC(C)C[C@@H]1Cc2[nH][nH]c(=O)c2[C@H](C)O1,nt,4,nt,nt,1,nt,nt,nt,nt,nt
O=C(CNC(=O)c1ccccc1)N=Nc1c(O)[nH]c2ccc(Br)cc12,-18,2,0,-3,-3,21,nt,nt,nt,nt
O=C(COC(=O)/C=C/c1ccc(OC(F)F)cc1)NCc1cccs1,7,61*,-18,5,82*,7,15,11,-1,5
O=C(Nc1ccc(F)c(Cl)c1)c1cc(C2CCCCN2C(=O)CCc2ccccc2)on1 (configuration not stated),nt,18,nt,nt,5,nt,nt,nt,nt,nt
O=C(COC(=O)c1ccc(Cl)cc1)NC1CCCCCC1,6,9,nt,12,42*,12,-3,2,-7,-1
CCC(C)Sc1ccc(-c2nc3cnccn3c2NC2CCCCC2)cc1 (configuration not stated),-36,20,nt,-30,8,47,nt,nt,nt,nt
O=[N+]([O-])c1ccc(N/N=C/c2cccc(O)c2)cc1,-11,46,22,14,59*,1,43*,7,25,16
FC(F)(F)c1ccccc1NC(=S)N1CCc2ccccc2C1,-14,43,-2,6,80*,7,96*,18*,45,11
CC1(Oc2ccc(CC#N)cc2)CCN(Cc2ccccc2OC(F)F)C1 (configuration not stated),nt,-6,nt,nt,3,nt,nt,nt,nt,nt
CNC(=O)COc1ccc2oc3c(c2c1)CCCC3,-9,1,-4,-14,0,38,nt,nt,nt,nt
O=C(Cn1sc2ccccc2c1=O)Nc1ccc(Cl)cc1,nt,46,nt,nt,55*,nt,55*,30*,23,29*
O=C1NCCN(Cc2ccc(Cl)c(F)c2)C1CC(=O)N1CCc2ccccc2C1 (configuration not stated),-16,11,-5,-14,60*,0,92*,1,46,5
Cc1c(Cl)cccc1NC(=S)N1CCc2ccccc2C1,-14,43,15,-7,74*,5,69*,0,30,7
CCOC(=O)c1c(C)[nH]c(C)c1S(=O)(=O)NCCc1sccc1C,-27,24,2,-26,54*,26,27,1,42,8
COc1ccccc1N1CCN(C(=O)c2cccc3c(=O)c(C)c(-c4ccccc4)oc23)CC1,0,60*,-6,-8,70*,18,69*,37*,48,33*
O=C(NCCc1ccccc1Cl)[C@@H]1CCCN1C(=O)[C@@H](NS(=O)(=O)c1ccc(F)cc1F)c1ccccc1,nt,55*,nt,nt,41*,nt,57*,3,69*,17
SMILES,OX1R antag-1,TAAR1 antag,GPR7 antag,CHO parental Ca,TAAR1 ag,OX1R antag-2,TAAR1 ag conf,Ga16 ag counter,TAAR1 desens,Ga16 antag count
O=C(CSc1nc2ccccc2c(=O)n1Cc1ccc(F)cc1)NCc1cccs1,-23,96*,-9,-20,95*,23,92*,52*,99*,68*
CCCOc1ccc(C(=O)NC(=S)NNC(=O)c2c(-c3ccccc3)noc2C)cc1,70*,108*,-9,39*,176*,-3,141*,108*,101*,94*
Cc1ccc(S(=O)(=O)N2C[C@H]3[C@H]4C(=O)N(Cc5ccccc5)C(=O)[C@H]4CC(=O)[C@H]3[C@@H]2c2ccccc2Cl)cc1,nt,4,nt,nt,2,nt,nt,nt,nt,nt
COC(=O)[C@]12C[C@H](CC(=O)NCc3cccc4ccccc34)C(=O)N(CCC3=CCCCC3)C1=C[C@H](C(C)(C)C)O[C@@H]2C,nt,-8,nt,nt,0,nt,nt,nt,nt,nt
CCOC(=O)c1cc(NC(=O)c2cc(C)on2)cc(C(=O)OCC)c1,-12,26,13,-15,44*,22,19,4,2,3
CCOC(=O)c1ccc(NC(=O)CCNS(=O)(=O)c2cc(Br)cnc2N)cc1,2,-16,1,2,5,29,nt,nt,nt,nt
CCCCCCCCN1C(=O)[C@H](CC(=O)NCCc2ccccc2OC)C[C@@]2(C(=O)OC)CCCCC=C12,nt,-7,nt,nt,51*,nt,81*,1,65*,13
O=C(O)C1CCCCC1C(=O)NCCCCc1ccccc1 (configuration not stated),-17,11,4,-17,45*,12,56*,5,-4,1
COc1ccc2c(OC)cc(=O)n(C)c2c1,0,-14,-7,0,68*,-6,7,5,6,4
COc1cc(NC(=S)NC(=O)c2ccccc2F)ccc1NC(=O)c1cccs1,-38,-13,-10,-17,5,13,nt,nt,nt,nt

# Compound activity from PubChem.
